Laboratory results from ChEMBL document CHEMBL2146441, “2,6-Disubstituted imidazo[2,1-b][1,3,4]thiadiazoles: search for anticancer agents” (2012).

What was measured:
Type in all cases: functional
SF-295 = assay: Cytotoxicity against human SF295 cells assessed as cell growth at 10^-5 M after 48 hrs by SRB assay; conditions: SF-295, 48 h, read-out: Activity
M14 = assay: Cytotoxicity against human M14 cells assessed as cell growth at 10^-5 M after 48 hrs by SRB assay; conditions: M14, 48 h, read-out: Activity
IGROV-1 = assay: Cytotoxicity against human IGROV1 cells assessed as cell growth at 10^-5 M after 48 hrs by SRB assay; conditions: IGROV-1, 48 h, read-out: Activity
Summary of the method: (§1)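 NCI-60 five-dose screen. Cells were grown in RPMI 1640 with 5% FBS and seeded at 5000–40,000 cells/well according to doubling time. They were pre-incubated 24 h at 37 °C in 5% CO₂, and time-zero (Tz) plates were TCA-fixed at drug addition. Five 10-fold dilutions of DMSO stock were applied for 48 h. Read-out was SRB staining, 515 nm absorbance, with percent growth calculated versus Tz and untreated control.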

OVCAR-5 = assay: Cytotoxicity against human OVCAR5 cells assessed as cell growth at 10^-5 M after 48 hrs by SRB assay; conditions: OVCAR-5, 48 h, read-out: Activity
RXF 393 = assay: Cytotoxicity against human RXF393 cells assessed as cell growth at 10^-5 M after 48 hrs by SRB assay; conditions: RXF 393, 48 h, read-out: Activity
DU-145 = assay: Cytotoxicity against human DU145 cells assessed as cell growth at 10^-5 M after 48 hrs by SRB assay; conditions: DU-145, 48 h, read-out: Activity
Summary of the method: (§2)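 NCI-60 screen: lines kept in RPMI 1640 with 5% FBS, seeded at 5000–40,000 cells/well by doubling time, preincubated 24 h at 37 °C in 5% CO2. Time-zero plates TCA-fixed at drug addition. DMSO stocks diluted in medium, 48 h exposure. Fixation in cold TCA (final 10% adherent, 16% suspension), 0.4% SRB stain, solubilised in 10 mM Tris base, A515. Percent growth computed against control and time-zero.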

SF-268 = assay: Growth inhibition of human SF268 cells after 48 hrs by SRB assay; conditions: SF-268, 48 h
Summary of the method: (§3)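 Adherent NCI-60 lines grown in RPMI 1640 with 5% FBS, seeded at 5000–40,000 cells/well, and preincubated 24 h at 37 °C, 5% CO2. Compound, stocked in DMSO, given either once at 10^-5 M or at five 10-fold dilutions for 48 h. Cells fixed with cold TCA (final 10%), stained with 0.4% SRB, and read at 515 nm. GI50 taken as 50% reduction in net protein increase versus time-zero and control plates.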

[1] = Growth inhibition of human NCI-ADR-RES cells after 48 hrs by SRB assay; summary of the method: as §3
SNB-19 = assay: Cytotoxicity against human SNB19 cells assessed as cell growth at 10^-7 M after 48 hrs by SRB assay; conditions: SNB-19, 48 h, read-out: Activity
EKVX = assay: Cytotoxicity against human EKVX cells assessed as cell growth at 10^-4 M after 48 hrs by SRB assay; conditions: read-out: Activity; summary of the method: as §2
HCT-15 = assay: Cytotoxicity against human HCT15 cells assessed as cell growth at 10^-4 M after 48 hrs by SRB assay; conditions: HCT-15, 48 h, read-out: Activity; summary of the method: as §1
SK-MEL-2 [2] = assay: Cytotoxicity against human SK-MEL-2 cells assessed as cell growth at 10^-4 M after 48 hrs by SRB assay; conditions: SK-MEL-2, 48 h, read-out: Activity
UACC-62 = assay: Cytotoxicity against human UACC62 cells assessed as cell growth at 10^-4 M after 48 hrs by SRB assay; conditions: UACC-62, 48 h, read-out: Activity
SN12C [3] = assay: Cytotoxicity against human SN12C cells assessed as cell growth at 10^-4 M after 48 hrs by SRB assay; conditions: read-out: Activity
CAKI-1 = assay: Cytotoxicity against human Caki1 cells assessed as cell growth at 10^-7 M after 48 hrs by SRB assay; conditions: CAKI-1, 48 h, read-out: Activity; summary of the method: as §2
SN12C [4] = assay: Cytotoxicity against human SN12C cells assessed as cell growth at 10^-7 M after 48 hrs by SRB assay; conditions: read-out: Activity
MDA-MB-468 = assay: Cytotoxicity against human MDA-MB-468 cells assessed as cell growth at 10^-7 M after 48 hrs by SRB assay; conditions: MDA-MB-468, 48 h, read-out: Activity
UACC-257 = assay: Cytotoxicity against human UACC257 cells assessed as cell growth at 10^-8 M after 48 hrs by SRB assay; conditions: UACC-257, 48 h, read-out: Activity
OVCAR-4 = assay: Cytotoxicity against human OVCAR4 cells assessed as cell growth at 10^-8 M after 48 hrs by SRB assay; conditions: OVCAR-4, 48 h, read-out: Activity
TK-10 = assay: Cytotoxicity against human TK10 cells assessed as cell growth at 10^-8 M after 48 hrs by SRB assay; conditions: TK-10, 48 h, read-out: Activity
CCRF-CEM = assay: Cytotoxicity against human CCRF-CEM cells assessed as cell growth at 10^-6 M after 48 hrs by SRB assay; conditions: read-out: Activity; summary of the method: as §2
MOLT-4 = assay: Cytotoxicity against human MOLT4 cells assessed as cell growth at 10^-6 M after 48 hrs by SRB assay; conditions: MOLT-4, 48 h, read-out: Activity
NCI-H460 = assay: Cytotoxicity against human NCI-H460 cells assessed as cell growth at 10^-6 M after 48 hrs by SRB assay; conditions: NCI-H460, 48 h, read-out: Activity
NCI-H522 = assay: Cytotoxicity against human NCI-H522 cells assessed as cell growth at 10^-6 M after 48 hrs by SRB assay; conditions: NCI-H522, 48 h, read-out: Activity
HT-29 = assay: Cytotoxicity against human HT-29 cells assessed as cell growth at 10^-6 M after 48 hrs by SRB assay; conditions: HT-29, 48 h, read-out: Activity; summary of the method: as §1
SF-539 = assay: Cytotoxicity against human SF539 cells assessed as cell growth at 10^-6 M after 48 hrs by SRB assay; conditions: SF-539, 48 h, read-out: Activity
SNB-75 = assay: Cytotoxicity against human SNB75 cells assessed as cell growth at 10^-6 M after 48 hrs by SRB assay; conditions: SNB-75, 48 h, read-out: Activity
SK-MEL-2 [5] = assay: Cytotoxicity against human SK-MEL-2 cells assessed as cell growth at 10^-6 M after 48 hrs by SRB assay; conditions: SK-MEL-2, 48 h, read-out: Activity
ACHN = assay: Cytotoxicity against human ACHN cells assessed as cell growth at 10^-6 M after 48 hrs by SRB assay; conditions: read-out: Activity; summary of the method: as §2
SN12C [6] = assay: Cytotoxicity against human SN12C cells assessed as cell growth at 10^-6 M after 48 hrs by SRB assay; conditions: read-out: Activity
HOP-92 = assay: Cytotoxicity against human HOP92 cells assessed as cell growth at 10^-5 M after 48 hrs by SRB assay; conditions: HOP-92, 48 h, read-out: Activity; summary of the method: as §1

Row | SMILES | growth at 10 µM (SF-295) [%] | growth at 10 µM (M14) [%] | growth at 10 µM (IGROV-1) [%] | growth at 10 µM (OVCAR-5) [%] | growth at 10 µM (RXF 393) [%] | growth at 10 µM (DU-145) [%] | GI50 (SF-268) [µM] | LC50 (SF-268) [µM] | TGI (SF-268) [µM] | GI50 [1] [µM] | LC50 [1] [µM] | TGI [1] [µM] | growth at 0.1 µM (SNB-19) [%] | growth at 100 µM (EKVX) [%] | growth at 100 µM (HCT-15) [%] | growth at 100 µM (SK-MEL-2 [2]) [%] | growth at 100 µM (UACC-62) [%] | growth at 100 µM (SN12C [3]) [%] | growth at 0.1 µM (CAKI-1) [%] | growth at 0.1 µM (SN12C [4]) [%] | also measured
1 | COc1ccc(-c2nn3cc(-c4ccc(O)cc4O)nc3s2)cc1 | 3 | 17 | 9 | 20 | -83 | 27 | 2.42 | > 100 | 41.1 | 2.94 | > 100 | 44.9 | 92 | -9 | 4 | -48 | -72 | 2 | 90 | 93 | growth at 0.1 µM (MDA-MB-468): 78%; growth at 0.01 µM (UACC-257): 92%; growth at 0.01 µM (OVCAR-4): 95%; growth at 0.01 µM (TK-10): 92%; growth at 1 µM (CCRF-CEM): 74%; growth at 1 µM (MOLT-4): 78%; growth at 1 µM (NCI-H460): 75%; growth at 1 µM (NCI-H522): 69%; growth at 1 µM (HT-29): 86%; growth at 1 µM (SF-539): 97%; growth at 1 µM (SNB-75): 33%; growth at 1 µM (SK-MEL-2 [5]): 85%; growth at 1 µM (ACHN): 100%; growth at 1 µM (SN12C [6]): 80%; growth at 10 µM (HOP-92): -33%
2 | COc1ccc(-c2nn3cc(-c4cccc(N)c4)nc3s2)cc1 | 24 | 34 | 20 | 47 | -31 | 41 | 4.13 | > 100 | 27.2 | 4.46 | > 100 | 55.1 | 90 | -18 | 1 | 38 | -41 | 4 | 76 | 91 | growth at 0.1 µM (MDA-MB-468): 80%; growth at 0.01 µM (UACC-257): 100%; growth at 0.01 µM (OVCAR-4): 92%; growth at 0.01 µM (TK-10): 125%; growth at 1 µM (CCRF-CEM): 63%; growth at 1 µM (MOLT-4): 76%; growth at 1 µM (NCI-H460): 76%; growth at 1 µM (NCI-H522): 60%; growth at 1 µM (HT-29): 88%; growth at 1 µM (SF-539): 91%; growth at 1 µM (SNB-75): 52%; growth at 1 µM (SK-MEL-2 [5]): 79%; growth at 1 µM (ACHN): 93%; growth at 1 µM (SN12C [6]): 73%; growth at 10 µM (HOP-92): -25%
